Our source for the IA50, EC50 and Permeability (Papp* 10E6 cm/s) values is ChEMBL document CHEMBL1144318, “Tryptamine-based human beta3-adrenergic receptor agonists. Part 3: improved oral bioavailability via modification of the sulfonamide moiety” (Bioorg Med Chem Lett, 2005).

Assay [1] deals with T1, Beta-3 adrenergic receptor (Homo sapiens, UniProt P13945). In words: Intrinsic activity against human beta-3 adrenergic receptor IA) as a percentage of maximal stimulation with isoproterenol. In kind it is functional. Summed up:
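In CHO cells expressing low-density human β3-AR (13,000 receptors/cell), cAMP accumulation was measured. Intrinsic activity is expressed as a percentage of the maximal stimulation produced by isoproterenol.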
Target sequence in this assay (P13945 whole entry, looked up): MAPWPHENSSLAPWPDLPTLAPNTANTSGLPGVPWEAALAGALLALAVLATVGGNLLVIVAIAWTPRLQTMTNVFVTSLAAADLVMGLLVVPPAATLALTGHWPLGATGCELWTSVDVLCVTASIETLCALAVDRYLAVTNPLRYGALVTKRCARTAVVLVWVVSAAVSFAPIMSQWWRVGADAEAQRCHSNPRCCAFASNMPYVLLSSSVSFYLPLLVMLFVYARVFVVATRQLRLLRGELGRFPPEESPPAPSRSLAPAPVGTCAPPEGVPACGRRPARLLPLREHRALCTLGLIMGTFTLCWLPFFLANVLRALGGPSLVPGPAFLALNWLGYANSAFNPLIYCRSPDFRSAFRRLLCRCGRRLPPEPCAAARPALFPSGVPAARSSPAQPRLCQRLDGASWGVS

In assay [2] the target is Beta-1 adrenergic receptor (Homo sapiens, UniProt P08588). Description: Agonistic activity was assessed by measuring cAMP accumulation in CHO cells expressing human beta-1 adrenergic receptor. Type of assay: functional, cell-based. On the technique in general: cAMP levels reflect the balance of adenylyl cyclase and phosphodiesterase activity.
Assay [3] has as its target T2, Beta-2 adrenergic receptor (Homo sapiens, UniProt P07550). Description: Agonistic activity was assessed by measuring cAMP accumulation in CHO cells expressing human beta-2 adrenergic receptor. In kind it is functional, cell-based.
For assay [4], the target named is T1, Beta-3 adrenergic receptor. Description: Agonistic activity was assessed by measuring cAMP accumulation in CHO cells expressing human beta-3 adrenergic receptor. In kind it is functional, cell-based.
Target sequence in this assay (P13945 whole entry): as the sequence (P13945 whole entry, looked up) above
Assay [5] concerns Caco-2. Description: Permeability of compounds was determined in Caco-2 cell monolayer permeability assay; (moderate). In kind it is functional, cell-based. The following applies: Homo sapiens. (Caco-2 monolayers are a common model of the intestinal barrier.)
Assay [6] has as its system Caco-2. In words: Permeability of compounds was determined in Caco-2 cell monolayer permeability assay; (high). Type of assay: functional, cell-based. The note with it: Homo sapiens.
Assay [7] concerns the target T2, Beta-2 adrenergic receptor. In words: Effective concentration against human beta-2 adrenergic receptor. Type of assay: functional.

Beta-1 adrenergic receptor, sequence (P08588 whole entry): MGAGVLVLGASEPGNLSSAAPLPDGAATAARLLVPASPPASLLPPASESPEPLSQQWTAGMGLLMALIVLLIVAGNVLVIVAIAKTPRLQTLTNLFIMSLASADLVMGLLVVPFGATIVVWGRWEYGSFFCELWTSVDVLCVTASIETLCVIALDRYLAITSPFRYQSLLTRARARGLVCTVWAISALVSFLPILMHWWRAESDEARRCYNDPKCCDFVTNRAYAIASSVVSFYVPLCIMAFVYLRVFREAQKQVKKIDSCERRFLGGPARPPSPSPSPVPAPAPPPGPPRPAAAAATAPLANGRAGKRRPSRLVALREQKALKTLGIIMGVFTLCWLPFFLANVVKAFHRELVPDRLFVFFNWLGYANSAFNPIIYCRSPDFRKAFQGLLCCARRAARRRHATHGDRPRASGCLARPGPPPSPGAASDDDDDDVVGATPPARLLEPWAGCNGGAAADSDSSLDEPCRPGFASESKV
T2 sequence (P07550 whole entry): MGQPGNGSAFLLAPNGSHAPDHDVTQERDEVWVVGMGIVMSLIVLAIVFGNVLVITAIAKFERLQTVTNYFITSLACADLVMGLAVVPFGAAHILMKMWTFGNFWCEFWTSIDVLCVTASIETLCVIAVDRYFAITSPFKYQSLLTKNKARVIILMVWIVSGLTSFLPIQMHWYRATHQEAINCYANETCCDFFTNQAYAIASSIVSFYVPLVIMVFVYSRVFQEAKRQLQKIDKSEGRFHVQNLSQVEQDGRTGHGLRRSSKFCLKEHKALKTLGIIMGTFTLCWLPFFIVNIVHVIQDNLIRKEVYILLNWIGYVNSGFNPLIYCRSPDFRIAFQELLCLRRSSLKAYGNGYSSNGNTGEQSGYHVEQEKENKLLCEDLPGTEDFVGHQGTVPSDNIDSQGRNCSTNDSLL

The compound `CC(C)=CCNc1cccc([C@@H](O)CN[C@H](C)Cc2c[nH]c3c(OS(C)(=O)=O)cccc23)c1` registered an IA50 in assay [1] of 79%. Besides, the EC50 (usually the concentration at which the effect is half-maximal) was determined as 160 nM in assay [2], 36 nM in assay [3] and 36 nM in assay [4].
`C[C@H](Cc1c[nH]c2c(OS(C)(=O)=O)cccc12)NC[C@H](O)c1cccc(CS(=O)(=O)c2ccccc2)c1` showed a Permeability (Papp* 10E6 cm/s) in the assay on Caco-2 [5] of 0.9. Moreover, in assay [1], the IA50 turned out to be 54%. Moreover, a half-maximal effect in assay [4] (EC50) was put at 100 nM.
For `C#CCNc1cccc([C@@H](O)CN[C@H](C)Cc2c[nH]c3c(OS(C)(=O)=O)cccc23)c1`, the IA50 in assay [1] came out at 102%. Also, the EC50 in assay [2] turned out to be 45 nM; in assay [3], 9.6 nM; in assay [4] it was 10 nM.
In assay [1], `C=C(C)CNc1cccc([C@@H](O)CN[C@H](C)Cc2c[nH]c3c(OS(C)(=O)=O)cccc23)c1` returned an IA50 of 114%. The EC50 in assay [3] turned out to be 1.5 nM; in assay [4], 17 nM.
The compound `C[C@H](Cc1c[nH]c2c(OS(C)(=O)=O)cccc12)NC[C@H](O)c1cccc(NCc2ccc3ccccc3c2)c1` had an IA50 in assay [1] of 107%. In assay [4], this compound returned an EC50 of 2.9 nM.
Consider `C[C@H](Cc1c[nH]c2c(OS(C)(=O)=O)cccc12)NC[C@H](O)c1cccc(N(C)S(=O)(=O)c2ccccc2)c1`, for which, in assay [1], the IA50 stood at 38%. This compound gave an EC50 in assay [4] of 52 nM. Further, the Permeability (Papp* 10E6 cm/s) with Caco-2 [6] amounted to 4.7.
In assay [1], `C[C@H](Cc1c[nH]c2c(OS(C)(=O)=O)cccc12)NC[C@H](O)c1cccc(NCc2ccccc2)c1` showed an IA50 of 87%. For the same compound, the EC50 was determined as 16 nM in assay [3] and 11 nM in assay [4]. Further, the Permeability (Papp* 10E6 cm/s) in the assay with Caco-2 [6] is 9.
In the case of `C[C@H](Cc1c[nH]c2c(OS(C)(=O)=O)cccc12)NC[C@H](O)c1cccc(NC(=O)c2ccccc2)c1`, in the assay with Caco-2 [5], the Permeability (Papp* 10E6 cm/s) was found to be 0.9. Moreover, in assay [1], the IA50 was found to be 96%. Further, the EC50 in assay [2] came out at 120 nM; in assay [3] it was 69 nM; in assay [4], 160 nM.
Regarding `C[C@H](Cc1c[nH]c2c(OS(C)(=O)=O)cccc12)NC[C@H](O)c1cccc(NS(=O)(=O)c2ccccc2)c1`, the concentration giving a half-maximal response (EC50) worked out at 19 nM in assay [7], 13 nM in assay [2] and 0.54 nM in assay [4]. The same compound had an IA50 in assay [1] of 90%.
In turn, `C=CCNc1cccc([C@@H](O)CN[C@H](C)Cc2c[nH]c3c(OS(C)(=O)=O)cccc23)c1` yielded an IA50 in assay [1] of 110%. Further, the EC50 in assay [3] is 2.2 nM; in assay [4], 3.2 nM.
For `C[C@H](Cc1c[nH]c2c(OS(C)(=O)=O)cccc12)NC[C@H](O)c1cccc(NC/C=C/c2ccccc2)c1`, in that order: 97%, 13 nM and 1 nM.
The compound `C[C@H](Cc1c[nH]c2c(OS(C)(=O)=O)cccc12)NC[C@H](O)c1cccc(OCc2ccccc2)c1` yielded an IA50 in assay [1] of 90%. Also, the EC50 in assay [3] came out at 46 nM; in assay [4], 15 nM. Moreover, in the assay on Caco-2 [6], the Permeability (Papp* 10E6 cm/s) was 6.7.
Consider `C[C@H](Cc1c[nH]c2c(OS(C)(=O)=O)cccc12)NC[C@H](O)c1cccc(OS(=O)(=O)c2ccccc2)c1`, for which the IA50 in assay [1] was determined as 60%. The compound also showed an EC50 in assay [4] of 32 nM. Also, the Permeability (Papp* 10E6 cm/s) in the assay on Caco-2 [6] came to 7.
Compound `CC#CCNc1cccc([C@@H](O)CN[C@H](C)Cc2c[nH]c3c(OS(C)(=O)=O)cccc23)c1` displayed an IA50 in assay [1] of 90%. The EC50 in assay [3] was found to be 18 nM; in assay [4], 6.5 nM.
In assay [1], `CC/C=C/CNc1cccc([C@@H](O)CN[C@H](C)Cc2c[nH]c3c(OS(C)(=O)=O)cccc23)c1` returned an IA50 of 101%. The EC50 in assay [3] was determined as 11 nM; in assay [4], 9 nM.
As for `C/C=C/CNc1cccc([C@@H](O)CN[C@H](C)Cc2c[nH]c3c(OS(C)(=O)=O)cccc23)c1`, in assay [1], the IA50 was 102%. In addition, the results for the EC50 in assay [2], in assay [3] and in assay [4] were 170 nM, 10 nM and 1.2 nM, respectively.
